HSF-1 act: increases HSF-1 driven luciferase reporter signal; NIH3T3-HGL HSF-1 luciferase reporter, MG132, 8 h; 100% = twice DMSO control signal; activation, % at 9 µM; AID 504408; hit rate 1.7% among 300,000;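 active = mean replicate activation of at least 50% with a set share of replicates each reaching 50%; inconclusive = only one of those two conditions met; inactive = mean below 50% and too few replicates reaching it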;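 also: 0% = median of the neutral control wells and 100% = twice that signal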
GPR7 antag: human neuropeptides B/W receptor 1 antagonism. GPR7-expressing cells, fluorescence antagonist assay. hit rate 1.1% among 290,000. inhibition, % at 4.4 µM; in the data active = inhibition above about 16%, passing the limit was not always enough;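 also: cells stimulated with the agonist NPW; 0% = agonist with vehicle and 100% = vehicle without agonist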
Target sequence (P48145 whole entry, looked up): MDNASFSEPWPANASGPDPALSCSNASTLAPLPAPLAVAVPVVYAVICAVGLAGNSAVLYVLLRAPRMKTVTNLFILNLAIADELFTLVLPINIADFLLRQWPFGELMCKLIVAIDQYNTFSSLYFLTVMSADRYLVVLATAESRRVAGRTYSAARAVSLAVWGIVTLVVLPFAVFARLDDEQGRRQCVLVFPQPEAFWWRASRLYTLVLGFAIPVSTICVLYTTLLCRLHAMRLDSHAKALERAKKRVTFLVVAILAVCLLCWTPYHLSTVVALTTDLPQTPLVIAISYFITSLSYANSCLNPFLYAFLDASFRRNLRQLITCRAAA
T cruzi repl: blocks replication of Trypanosoma cruzi. inhibition, % (no concentration beside the values). AID 1885. T. cruzi beta-gal in NIH3T3, luminescence, 90 h. hit rate 1.4% among 300,000;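 active = mean inhibition across valid replicates above about 55%, limit read from the data; inconclusive = mean below that limit but half or more replicates reach it; inactive = mean below it, under half of replicates reach it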;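 also: signal also drops with host cell toxicity which is not excluded here; 0% = plate median of DMSO wells and 100% = zero luminescence signal; higher percent means less beta-gal luminescence so fewer parasites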
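Assay system: NIH/3T3 fibroblasts plus reporter T. cruzi. Amount: NIH/3T3 cells, 5,000 per well. Buffer or medium: DMEM, 2% fetal bovine serum. Doses: compound pinned at 50 nL/well, DMSO. Schedule: ≥90 h infection period, 3 h prior cell attachment. Signal: luminescent β-galactosidase signal after 60 min lysis. Read-out: parasite load inhibition, %.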
Jurkat NFkB inh: lowers PMA/ionomycin-induced NF-kB signal in Jurkat cells; PMA/ionomycin-induced NF-kB luciferase reporter, luminescence; inhibition, % at 4 µM; hit rate 0.53% among 330,000; in the data active = inhibition above about 50%
HSF1 inh: HSF1 inhibition. hit rate 0.77% among 300,000. activity change, negative = inhibition, % at 7.5 µM (by protocol). NIH3T3-HGL HSE-luciferase, MG132-induced, luminescence 8 h; hits give low values. AID 2098;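 active = more than half of replicate wells show activity change below -50%, luminescence cut by over half; inconclusive = some wells, but at most half, below -50%; inactive = no replicate well below -50%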;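 also: luciferase reports HSF-1 transcriptional activity via heat shock element; 0% = median of DMSO wells and -100% = zero luminescence signal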
697 NFkB inh: inhibitors of the PMA/ionomycin-induced NF-kB reporter in 697 B cells; inhibition, % at 4 µM; AID 435022; 697 B-cell NF-kB luciferase reporter, 16 h; hit rate 0.33% among 330,000; in the data active = inhibition above about 35%
Numbers without * were called inactive; u = inconclusive; x = no result shown. This is a sample that favours compounds with a hit; in the whole collection about 4.8% have one here.

SMILES	HSF-1 act	GPR7 antag	T cruzi repl	Jurkat NFkB inh	HSF1 inh	697 NFkB inh
COc1cc(C(=O)NCc2nnc(SCC(=O)N3CCCCCC3)o2)cc(OC)c1OC	-36	-9	12	-6	-19	-3
OCCCCCN=c1cc(-c2ccccc2)oc2ccc(Cl)cc12	98*	2	-11	-47	69	-29
CC(=O)Nc1ccc(NC(=O)Nc2cccc(Cl)c2)cc1	7	1	-1	-28	3	-1
O=C(NCc1ccco1)c1ccc([N+](=O)[O-])o1	48	-7	73*	-6	33	11
CCCSc1nsc(NC(=O)CCC)n1	u	-4	56*	-58	25	-127
COP(=O)(OC)c1nc(-c2cccc3ccccc23)oc1NCc1ccccc1	87*	-4	2	-2	25	12
COc1ccc(C(=O)OC2CCN(C)CC2)cc1	6	-6	55*	-28	6	3
COC(=O)c1ccc(-n2c(C)cc(C(=O)CCl)c2C)cc1	14	-19	52	-5	8	24
COC(=O)/C(=C\c1cc(OC)c(OC)c(OC)c1)c1nc2ccccc2[nH]1	-1	-2	5	0	1	16
Cc1cccc(OCC(=O)OC2CCN(C)CC2)c1	-61	-6	-4	-10	-55*	-2
Cc1ccc(NC(=O)c2cc(N3C(=O)C=CC3=O)ccc2Cl)cc1C	60*	-3	5	4	44	-7
COc1ccc(-c2cn3ccccc3n2)cc1[N+](=O)[O-]	55*	4	-8	-36	28	-37
C/C(N)=C(/C#N)C(=O)CSc1nnc(-c2ccccc2)n1C	2	-6	-2	3	4	14
CC(=O)N1CCN(C(c2ccccc2)c2ccccc2)CC1	13	-16	x	x	-3	x
O=C(NNC(=S)Nc1ccccc1)c1ccc(O)cc1	57*	-6	-11	-110	33	-108
COc1cc(OC)c2c(c1)OC(=O)CC2c1ccc(C)cc1 (stereo not given)	x	x	x	x	x	10
CCOc1ccc(/C=N/NC(=S)NC2CC3C=CC2C3)cc1 (stereo not given)	53*	-16	6	3	35	6
Cn1nc(C(=O)NCc2ccccc2Cl)c2c1-c1ccccc1S(=O)(=O)C2	-4	5	14	7	4	-12
CCCN1CCC(NC(=O)Cc2ccc(C)cc2)CC1	4	19	2	-1	0	8
COc1ccc2c(c1)C1=NN(/C(C)=C/C(C)=O)C(c3ccc(F)cc3)C1CC2 (stereo not given)	53*	-3	-11	-35	23	-70
CC(C)N(Cc1nccn1C)C(=O)c1cc(COc2ccc(F)cc2Cl)on1	29	-8	0	-10	11	-56
O=C(c1ccc([N+](=O)[O-])o1)N1CCc2ccccc2C1	11	1	57*	9	14	10
O=[N+]([O-])c1ccc2c3n([n+]([O-])c2c1)CCN=C3c1ccc(Cl)cc1	0	x	4	0	2	-20
O=C1C=C(c2ccc(-c3ccccc3)c(F)c2)C[C@@H](c2ccc(Cl)cc2)C1	x	x	x	-11	x	-17
Cc1cc([N+](=O)[O-])ccc1NC(=O)c1ccco1	9	-17	8	2	-3	19
SMILES	HSF-1 act	GPR7 antag	T cruzi repl	Jurkat NFkB inh	HSF1 inh	697 NFkB inh
COc1ccc(CNC(=O)C2CCC(CNS(=O)(=O)c3cccs3)CC2)cc1 (stereo not given)	14	-6	1	17	2	10
CC(C)(C)OC(=O)N1Cc2ccccc2C[C@H]1C(=O)NC1CCCC1	-32	-8	10	-22	-12	24
C=CCC(COCc1ccccc1)NS(=O)(=O)c1ccccc1Br (stereo not given)	-1	x	-19	-7	-7	8
O=C(Nc1ccc2ccccc2n1)C1CCCCC1	43	13	0	-113	20	-90
O=S(=O)(CCc1nc2ccccc2[nH]1)c1ccc(Cl)cc1	-91	-9	-6	0	-89*	0
Cc1ccc(Sc2cc(C(=O)NCCN(C)C)c3ccccc3n2)cc1	16	13	52	3	4	7
O=C(COc1ccc(Cl)cc1)NCCCNC(=O)c1ccccn1	84*	-10	-15	6	30	-21
CCc1nc2sc3ccccc3c(=O)c2c(=O)n1Cc1ccc(OC)cc1	-64	-19	21	-13	-65*	-12
CC1CN(C(=O)CCC(=O)NCc2ccc(Cl)cc2)c2ccccc2S1 (stereo not given)	11	0	-1	-21	0	-7
Cc1cccc(C)c1NCc1nnc(SCC(=O)Nc2nc(-c3ccccc3)cs2)n1-c1ccccc1	60*	-10	12	4	24	-15
N#Cc1c(-c2cccs2)cc(C2CC2)nc1SCC(N)=O	-26	-1	x	-20	-10	-57
CCN(CC)CCNc1nc2ccccc2n1C	57*	3	-22	-3	15	-10
COc1cc(OC)cc(C(=O)N[C@H](C(=O)Nc2cc(C)cc(C)c2)C(C)C)c1	x	-22	x	13	x	14
c1ccc(-c2ncc(-c3ccn[nH]3)s2)cc1	53*	-2	-51	-77	30	-124
CN(C)c1ccc(/C=N\Nc2nc(-c3ccccc3)cc(=O)[nH]2)cc1	-79	-1	21	-8	-73*	-20
c1ccc2c3c([nH]c2c1)CCNC3	162*	8	10	-2	79	4
Cn1c(=O)c(/C=C/c2ccccc2)nc2ccccc21	45	4	4	-109	17	-140
Cc1cc(NC(=O)CSc2nnc(-c3c[nH]c4ccccc34)n2-c2ccc(Cl)cc2)no1	23	-6	6	-6	14	-13
Fc1ccc(C2NC(=S)NC3=C2N2CCC3CC2)cc1 (stereo not given)	53*	8	-15	10	13	-22
COC(=O)c1ccc(N(CC(=O)NC2CCCCC2)C(=O)CNC(=O)c2ccco2)cc1	71*	11	2	-25	28	12
CCN(CC)CCOCCOc1cc(C)c(Cl)c(C)c1	-7	2	64*	-8	-6	-33
O=C(COc1ccc(S(=O)(=O)N2CCCC2)cc1Cl)NCc1cccnc1	1	-13	13	5	-12	-14
CCOC(=O)/C(C#N)=C/Nc1ccccc1OC	28	-9	-2	-69	18	-68
O=C(COC(=O)CC1c2ccccc2CCN1S(=O)(=O)c1ccccc1)Nc1ccccc1 (stereo not given)	58*	-2	2	-1	18	-1
Cc1oc(-c2ccccc2)cc1C(=O)Nc1ccccc1	-14	-1	12	-8	0	-8
O=C(/C(=C/c1ccc(Cl)cc1)c1nc2ccccc2[nH]1)c1cccs1	241*	25*	59*	40	175	-137
